Compound activity: PubChem, Johns Hopkins Ion Channel Center
KCNQ1 pot: human KCNQ1 channel potentiation or activation; P51787; CHO-K1 KCNQ1, thallium flux FluxOR fluorescence; hits give high values; B-score at 10 µM; 0.35% of 310,000 active;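 active = fluorescence ratio B-score, a plate-corrected score, at least three library SD, with initial intensity B-score within 5 SD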
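assay system = CHO-K1 cells stably expressing KCNQ1 | medium = assay buffer, equal DMSO in all wells | timing = 37 °C overnight plating, 90-min dark dye load, 20-min compound pretreatment | measured by = kinetic FluxOR thallium fluorescence, 10-s 1-Hz baseline, 110-s post-stimulus read | measure = fluorescence change relative to baseline, converted to B score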
hERG protect: hERG (human) protection from proarrhythmic block; Q12809; CHO-hERG, FluxOR thallium flux, dofetilide IC70 present; activation (rescue from dofetilide block), less the hit threshold, % at 10 µM; 0.51% of 310,000 active;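 active = activation above the mean of controls blocked by dofetilide plus 5 SD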;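 also: thallium influx through hERG after potassium depolarization seen as dye fluorescence rise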
Target sequence (Q12809 whole entry, looked up): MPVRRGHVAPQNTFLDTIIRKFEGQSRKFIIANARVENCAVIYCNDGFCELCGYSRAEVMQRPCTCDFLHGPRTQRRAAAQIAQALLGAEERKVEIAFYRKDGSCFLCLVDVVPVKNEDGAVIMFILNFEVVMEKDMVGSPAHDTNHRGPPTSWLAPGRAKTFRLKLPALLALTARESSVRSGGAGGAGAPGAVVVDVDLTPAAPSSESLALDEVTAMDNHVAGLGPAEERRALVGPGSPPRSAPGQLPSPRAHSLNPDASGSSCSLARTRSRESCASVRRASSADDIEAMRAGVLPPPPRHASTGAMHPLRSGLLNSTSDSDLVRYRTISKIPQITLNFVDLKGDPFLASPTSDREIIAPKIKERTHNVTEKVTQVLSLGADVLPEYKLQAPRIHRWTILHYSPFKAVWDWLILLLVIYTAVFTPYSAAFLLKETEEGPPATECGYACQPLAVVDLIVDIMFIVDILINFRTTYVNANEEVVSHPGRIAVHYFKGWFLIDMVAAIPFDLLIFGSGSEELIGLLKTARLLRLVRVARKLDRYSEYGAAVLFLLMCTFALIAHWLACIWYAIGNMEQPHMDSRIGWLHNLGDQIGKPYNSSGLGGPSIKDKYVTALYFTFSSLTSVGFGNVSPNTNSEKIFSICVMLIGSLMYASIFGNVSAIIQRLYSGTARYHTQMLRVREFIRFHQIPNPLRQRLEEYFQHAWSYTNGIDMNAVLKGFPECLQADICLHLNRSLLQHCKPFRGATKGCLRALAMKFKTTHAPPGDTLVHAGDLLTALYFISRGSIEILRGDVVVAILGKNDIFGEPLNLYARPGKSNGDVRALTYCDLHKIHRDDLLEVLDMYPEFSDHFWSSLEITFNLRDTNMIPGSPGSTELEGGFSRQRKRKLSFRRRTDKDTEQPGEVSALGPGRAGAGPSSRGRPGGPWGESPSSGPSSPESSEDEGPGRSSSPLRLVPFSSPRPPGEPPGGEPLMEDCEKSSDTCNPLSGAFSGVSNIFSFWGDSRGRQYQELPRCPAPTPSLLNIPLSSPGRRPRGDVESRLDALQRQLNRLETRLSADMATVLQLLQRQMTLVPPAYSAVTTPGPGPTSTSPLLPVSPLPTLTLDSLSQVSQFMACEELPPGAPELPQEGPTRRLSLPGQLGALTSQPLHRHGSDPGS
KCNK3 inh: human KCNK3 channel inhibition, primary screen; CHO-KCNK3 thallium flux, FluxOR fluorescence; hits give low values; B-score at 10 µM; 0.84% of 340,000 active; O14649;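 active = B-score under library mean minus 4 SD, starting fluorescence ratio at most library mean plus 5 SD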;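 also: more negative B-score means stronger inhibition of thallium flux through KCNK3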
KCNK9 block: inhibitors of human KCNK9 two-pore domain potassium channel. HEK293 KCNK9, FluxOR thallium flux fluorescence; hits give low values. B-score at 10 µM. 1.2% of 310,000 active. AID 488922;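 active = ratio B-score over 3 SD below the library mean, with starting fluorescence within 5 SD of its mean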;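 also: negative B-score means less thallium flux so channel inhibition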
Kir21 inh: blocks the mouse Kir2.1 inward-rectifier potassium channel; HEK293-Kir2.1, FluxOR thallium flux fluorescence; hits give low values; 0.85% of 310,000 active; AID 1672; P35561; B-score at 10 µM;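 active = fluorescence ratio B-score at or below minus 3 SD of library scores, with starting-brightness B-score within 2 SD, cut at about -4.2 in these data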;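 also: channel flux triggered by added potassium and thallium sulfate stimulus; B-score of peak minus minimum fluorescence over baseline after thallium stimulus; more negative B-score means stronger Kir2.1 block with less thallium influx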
KCNQ1 inh: inhibitors of human KCNQ1 potassium channel. P51787. CHO-K1 KCNQ1, FluxOR thallium flux fluorescence; hits give high values. B-score at 10 µM. 1.3% of 310,000 active. AID 2642;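 active = compounds whose thallium flux B-score, printed positive for inhibition, exceeds three library SD while starting fluorescence stays within three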;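 also: channel opened by potassium depolarization with thallium stimulus after 20 min compound exposure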
* hit, by the source's call; i = inactive; / = not tested or not shown. A selection: hits, their analogues and other compounds. The true share with any hit is near 3.7%.

SMILES	KCNQ1 pot	hERG protect	KCNK3 inh	KCNK9 block	Kir21 inh	KCNQ1 inh
N#Cc1ccsc1NC(=O)C1CCN(S(=O)(=O)c2cccs2)CC1	i	-16	i	i	2.5	i
CC1(C)CC(=O)C2=C(C1)NC1=C(C(=O)c3ccccc31)C2c1ccc(O)cc1 (stereo unspecified)	i	-3	i	i	-0.01	i
COc1ccc(Oc2ccccc2C#N)cc1	i	-12	i	i	0.2	i
COc1ccc(S(=O)(=O)Nc2ccccc2SC)cc1C	i	-8	i	i	-6.7*	i
CCOc1ccc(NC(=O)COC(=O)Cn2cnc3ccccc32)cc1	/	/	i	/	/	/
Cc1onc(-c2ccccc2)c1C(=O)OCC(=O)Nc1ccc(OC(F)(F)F)cc1	/	/	i	/	/	/
O=C(O)c1ccc(Cl)c(N2C(=O)Nc3ccccc3N2O)c1	i	-8	i	i	1.8	i
CC(OC(=O)c1cccc(-n2cnnn2)c1)C(=O)Nc1ccc(F)cc1Cl (stereo unspecified)	i	-16	i	i	-1.1	i
O=C(NC(=S)Nc1ccccc1N1CCCC1)c1ccccc1Br	16*	14*	i	i	0.52	i
Cc1cc(N2CCN(C)CC2)nc2ccc(NC(=S)NCCN3CCc4ccccc4C3)cc12	i	-12	i	i	-4.7*	i
CC(C)(C)c1ccc(C(=O)NCCC(=O)NCc2cccs2)cc1	i	-3	i	i	0.31	i
CCOc1ccc(C2c3[nH]c4ccccc4c3CCN2CCCn2cccn2)cc1 (stereo unspecified)	i	-11	i	i	0.98	6*
CSc1cccc(CN2CCC(Oc3cccc(C(=O)N4CCCC4)c3)CC2)c1	i	-12	i	i	-4.8*	i
COc1cc(CNC(C)c2ccccc2)cc(Cl)c1OCC(=O)Nc1ccccc1 (stereo unspecified)	i	-19	i	i	-9.5*	i
COc1cc(/C=N/NS(=O)(=O)c2ccc(C)c([N+](=O)[O-])c2)cc([N+](=O)[O-])c1O	i	-3	i	i	0.83	6*
C=CCN(CC=C)C(=S)NC(=O)Cc1cccc2ccccc12	10*	10*	i	i	-2.1	i
CSc1cccc(CN2CCC(Oc3ccc(C(=O)N4CCCCC4)cc3)CC2)c1	i	-8	i	i	-5.5*	i
CCOP(=O)(OCC)C(NCc1ccccc1)c1ccc(Br)cc1 (stereo unspecified)	i	-2	i	i	-4.3*	i
COc1cc2cc(CCCOC(=O)c3ccc(F)cc3)oc(=O)c2cc1OC	/	/	i	/	/	/
CC1(N2CCCCC2)CC2(O)C(=[N+]1[O-])CCC/C2=N\O (stereo unspecified)	8*	-6	i	i	-0.15	i
COc1ccc(C(CCNC(C)c2ccccc2)c2ccc(F)cc2)cc1 (stereo unspecified)	i	-25	i	i	-7.5*	i
CC(C)Oc1ccccc1OCCCOc1cccc2cccnc12	i	-20	i	i	-6.6*	i
COc1ccc(NC(=S)NNc2ccc([N+](=O)[O-])cc2S(=O)(=O)Nc2ccc(C)cc2C)cc1	i	-25	i	i	-0.53	7*
COc1ccc(Cl)cc1NC(=O)CN(C)C(=O)c1cc2c(F)cccc2s1	/	/	-8.8*	/	/	/
Oc1ccc(/C=N/N(c2ccccc2)c2ccccc2)cc1O	i	-15	i	i	-1.2	6*
Cc1cc(OCC(=O)Nc2nccs2)c2c(C)cc(=O)oc2c1	i	-5	i	i	-0.3	i
CSc1nc(N)c2c(n1)N(C)C=NS2(=O)=O	/	/	i	/	/	/
Cc1ccccc1SCC(=O)Nc1cc(C(F)(F)F)ccc1N1CCOCC1	i	-12	i	i	-1.4	14*
COc1cc(/C=N/N2C(=O)CSC2=S)ccc1O	i	-12	i	i	-0.19	i
COc1ccc(-c2cc(C(F)(F)F)nc(-n3ccnc3C)n2)cc1	i	-12	i	i	-1.5	i
